Test results reported in PubChem BioAssay AID1448 (The Scripps Research Institute Molecular Screening Center, 2008).
Out of some 220,000 compounds screened, about 630 (0.29%) were called active. This is one part of a sample in which actives are shown more often than they occur. Values without a mark were called inactive.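 Rule for the calls: active = activation above its plate's cutoff, the mean activation of the plate's test wells plus 3 SD (cut at about 12% in these data); inactive = the rest.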

Each molecule was assayed against Mucolipin-3 (Homo sapiens) (UniProt Q8TDD5) (assay: human TRPML3 channel agonists, primary screen, cell-based, HEK293 TRPML3-YFP, Fluo-8 calcium fluorescence, 3 µM (AID 1448;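 note: 0% = DMSO only wells and 100% = carbachol wells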)). Conditions: at 3 µM, hits give high values, 100% = the carbachol control signal.
Sequence of Mucolipin-3 (Homo sapiens) (Q8TDD5 whole entry, looked up): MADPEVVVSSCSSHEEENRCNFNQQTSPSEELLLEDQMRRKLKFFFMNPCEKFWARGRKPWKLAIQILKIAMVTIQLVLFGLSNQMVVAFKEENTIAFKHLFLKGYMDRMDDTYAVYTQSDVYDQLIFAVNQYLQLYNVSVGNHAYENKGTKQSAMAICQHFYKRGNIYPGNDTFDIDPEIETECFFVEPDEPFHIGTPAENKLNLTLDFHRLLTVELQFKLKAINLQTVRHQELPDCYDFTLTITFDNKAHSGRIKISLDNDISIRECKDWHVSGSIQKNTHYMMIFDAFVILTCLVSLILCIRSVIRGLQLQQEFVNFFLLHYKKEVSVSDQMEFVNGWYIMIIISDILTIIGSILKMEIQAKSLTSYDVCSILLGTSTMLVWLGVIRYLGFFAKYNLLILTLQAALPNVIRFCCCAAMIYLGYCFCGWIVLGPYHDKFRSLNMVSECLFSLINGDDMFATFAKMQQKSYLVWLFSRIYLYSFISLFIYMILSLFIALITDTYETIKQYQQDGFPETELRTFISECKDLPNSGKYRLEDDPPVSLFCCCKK
How it was run: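 Material: TRPML3-YFP stable HEK293 cells | Dosing: One concentration, 3 µM nominal, 0.3% DMSO | Timing: 125 s total fluorescence read per well | Technique: Fluo-8 calcium dye fluorescence, ex 470-495, em 515-575 nm | Measure: Percent activation from peak-to-basal fluorescence ratio, scaled between DMSO and carbachol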
`COc1ccc(C(=O)N/N=c2\oc3ccccc3cc2C(N)=O)cc1` gave an activation of 0.85%.
Molecule `CN(C)CCNC(CC(=O)Nc1ccc(Cl)c(Cl)c1)C(=O)O` (centres undefined) has an activation of -0.13%.
Work on `Cc1nn(-c2cc(Cl)ccc2N)c(=O)c2ccccc12` yielded an activation of 0.26%.
In the case of `COCCNC(=O)C(OC(=O)c1cccs1)c1ccc(F)cc1` (centres undefined), the activation is reported as 0.35%.
In the case of `CCOC(=O)c1c(-c2ccccc2)csc1NC(=S)NC(=O)c1ccccc1`, the activation is reported as -0.33%.
For `CN(Cc1nc(-c2cnccn2)no1)Cc1n[nH]c2c1CCCCC2`, the activation was 0.69%.
`CCN(CC)S(=O)(=O)c1ccc(C)c(NC(=O)COc2ccc(Br)cc2Cl)c1` was tested, and the activation was 0.13%.
`O=C(NCCc1c[nH]c2ccccc12)C(=O)NCC1CCCO1` (centres undefined) gave an activation of 0.08%.
With `C[C@@H](NC(=O)OC(C)(C)C)c1nnc(S(=O)(=O)Cc2ccccc2)o1` the activation was 1.12%.
Work on `O=C(CSc1nnc2ccc(-c3ccncc3)nn12)N1CCCCC1` yielded an activation of -0.71%.
For `CCN1/C(=C/c2ccc3ccc(C)cc3[n+]2CC)Sc2ccccc21`, the activation was 12.7% (active).
For `Cc1ccccc1C(=O)NNC(=O)CN1C(=O)c2ccccc2C1=O`, the activation was 1.17%.
With `COCCNc1nc2nonc2nc1N1CCCC1c1nccs1` (centres undefined) the activation was 0.19%.
`S=c1nc(C23CC4CC(CC(C4)C2)C3)nc2sccn12` showed an activation of 0.26%.
For `COc1cc(/C=N/Nc2nc3ccccc3s2)ccc1O`, the activation was -0.85%.
In the case of `CCC(C(=O)Nc1ccc(C(C)C)cc1)c1ccccc1` (centres undefined), the activation is reported as 15.7% (active).
`C=C(C)Cn1c(C)cc(C)c(S(=O)(=O)c2ccccc2C)c1=O` was tested, and the activation was 42% (active).
For `CC1CCCC(C)N1C(=O)CN1CCN(c2nc(-c3ccc(F)cc3)cs2)CC1` (centres undefined), the activation was 12.9% (active).
Work on `CCCN(C(=O)CSc1nnnn1C)c1c(N)n(Cc2ccccc2)c(=O)[nH]c1=O` yielded an activation of -0.23%.
Molecule `O=C(Nc1ccc(S(=O)(=O)Nc2nccs2)cc1)c1cc(-c2ccncc2)nc2ccccc12` has an activation of 0.93%.
`Cc1cccn2c(=O)c(/C=C3\SC(=S)N(CC(C)C)C3=O)c(NCCCOC(C)C)nc12` showed an activation of 0.65%.
`COc1ccc(S(=O)(=O)NC(C)C(=O)Nc2cccc([N+](=O)[O-])c2)cc1` (centres undefined) showed an activation of -0.47%.
In the case of `Cc1ccc(C2=N/C(=C\c3ccc(OS(=O)(=O)c4ccc(C)cc4)cc3)C(=O)O2)cc1`, the activation is reported as 0.55%.
In the case of `Cc1cccc(C)c1N1CCN(S(=O)(=O)N2CCOCC2)CC1`, the activation is reported as 1.69%.
Work on `O=C(Nc1ccc(N2CCN(C(=O)c3ccccc3)CC2)c(Cl)c1)c1ncn[nH]1` yielded an activation of -0.11%.
For `CCOc1ccc(NC(=O)NNC(=O)c2ccc(Cl)cc2Cl)cc1`, the activation was 0.56%.
`CC1(C)CCCC2=C1CC1C(=O)N(c3ccccc3)C(=O)C1C2` (centres undefined) was tested, and the activation was 22.9% (active).
`CN(Cc1cc2cc(F)ccc2[nH]1)Cc1nc(-c2cnccn2)no1` showed an activation of 0.76%.
Work on `CCN1/C(=C/C(=S)Nc2ccccc2)Sc2ccccc21` yielded an activation of -0.23%.
